Measured values reported in ChEMBL document CHEMBL1212842, “Substrate specificity and inhibitory study of human airway trypsin-like protease” (Bioorg Med Chem, 2010).
Blank lines part the entries; values can stand above or below the molecule they belong to. Where a SMILES comes first, the peptide text is derived from it. [ ]: non-standard residue; d: D form. The star is where a group is joined. NH(3-CONH2-4-NO2-Ph) = NC(=O)c1cc(N*)ccc1[N+](=O)[O-]; AMC = Cc1cc(=O)oc2cc(N*)ccc12; 2Abz = Nc1ccccc1C(=O)O; Boc = CC(C)(C)OC(=O)*

Key:
Homo sapiens [1] = organism: Homo sapiens; assay: Activity at human tryptase by FRET assay
Bos taurus [2] = organism: Bos taurus; assay: Ratio of Kcat to Km for bovine trypsin by FRET assay
Homo sapiens [3] = organism: Homo sapiens; assay: Ratio of Kcat to Km for human tryptase by FRET assay
Bos taurus [4] = organism: Bos taurus; assay: Activity at bovine trypsin by FRET assay
[5] = biological target: T1, Suppressor of tumorigenicity 14 protein (Homo sapiens, UniProt Q9Y5Y6); assay: Inhibition of human matriptase by FRET assay
T1 sequence (Q9Y5Y6 whole entry): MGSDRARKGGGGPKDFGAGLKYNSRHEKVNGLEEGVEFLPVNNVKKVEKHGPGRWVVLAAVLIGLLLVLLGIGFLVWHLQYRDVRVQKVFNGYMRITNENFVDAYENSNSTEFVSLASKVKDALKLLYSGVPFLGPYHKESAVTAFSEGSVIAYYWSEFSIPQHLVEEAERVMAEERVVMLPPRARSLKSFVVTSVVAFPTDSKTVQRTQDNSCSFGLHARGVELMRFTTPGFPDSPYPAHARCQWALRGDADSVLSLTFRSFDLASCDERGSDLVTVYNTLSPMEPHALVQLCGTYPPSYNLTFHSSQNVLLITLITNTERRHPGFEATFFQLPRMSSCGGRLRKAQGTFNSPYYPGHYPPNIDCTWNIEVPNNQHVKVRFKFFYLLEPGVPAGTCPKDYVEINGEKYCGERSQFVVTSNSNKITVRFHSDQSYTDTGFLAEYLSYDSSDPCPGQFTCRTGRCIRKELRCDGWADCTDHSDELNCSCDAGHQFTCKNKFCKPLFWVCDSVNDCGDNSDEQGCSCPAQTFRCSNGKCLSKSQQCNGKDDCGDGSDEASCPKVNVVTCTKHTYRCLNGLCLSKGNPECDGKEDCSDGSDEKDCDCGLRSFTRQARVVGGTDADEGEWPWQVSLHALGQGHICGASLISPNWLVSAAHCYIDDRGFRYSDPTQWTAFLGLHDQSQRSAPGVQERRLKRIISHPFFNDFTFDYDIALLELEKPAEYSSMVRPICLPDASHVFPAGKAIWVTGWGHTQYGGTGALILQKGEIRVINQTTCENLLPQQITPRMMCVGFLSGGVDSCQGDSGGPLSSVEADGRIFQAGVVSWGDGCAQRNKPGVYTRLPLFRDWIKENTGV

[6] = Inhibition of human tryptase by FRET assay
[7] = biological target: T2, Transmembrane protease serine 11D (Homo sapiens, UniProt O60235); assay: Inhibition of human HAT by FRET assay
T2 sequence (O60235 whole entry): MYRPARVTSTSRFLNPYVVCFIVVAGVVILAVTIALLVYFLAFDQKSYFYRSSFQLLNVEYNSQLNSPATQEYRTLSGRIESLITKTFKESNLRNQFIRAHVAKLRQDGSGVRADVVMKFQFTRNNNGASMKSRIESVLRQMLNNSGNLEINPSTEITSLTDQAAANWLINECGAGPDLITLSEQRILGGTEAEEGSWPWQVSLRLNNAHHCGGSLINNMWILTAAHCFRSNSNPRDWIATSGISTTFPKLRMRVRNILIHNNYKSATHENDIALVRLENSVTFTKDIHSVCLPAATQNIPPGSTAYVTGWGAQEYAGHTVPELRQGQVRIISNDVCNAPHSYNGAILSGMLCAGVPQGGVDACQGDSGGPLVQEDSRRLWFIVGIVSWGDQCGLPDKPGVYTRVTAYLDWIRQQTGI
Outline: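 Inhibitor at increasing concentrations (0–100 nM) was preincubated for 60 min with enzyme (20 nM) in Tris-HCl, pH 7.8. Chromogenic substrate (1.8–100 µM) was then added and absorbance was followed over time. For HAT, the substrate was an ABZ/ANB-labelled tetrapeptide. Ki was calculated from the initial velocities of hydrolysis.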

[8] = Inhibition of bovine trypsin by FRET assay; parameters: species or system Bos taurus
[9] = substrate: N=C(N)NCCC[C@H](NC(=O)c1ccccc1N)C(=O)N[C@@H](CCC(N)=O)C(=O)N[C@@H](CC(=O)O)C(=O)N[C@@H](CCCNC(=N)N)C(=O)Nc1ccc([N+](=O)[O-])c(C(N)=O)c1; assay: (§1) Ratio of Kcat to Km for human HAT by FRET assay
[10] = substrate: N=C(N)NCCC[C@H](NC(=O)c1ccccc1N)C(=O)N[C@@H](CCC(N)=O)C(=O)N[C@@H](CC(=O)O)C(=O)N[C@@H](CCCCN)C(=O)Nc1ccc([N+](=O)[O-])c(C(N)=O)c1; assay: as §1
[11] = substrate: Cc1cc(=O)oc2cc(NC(=O)[C@H](CCCNC(=N)N)NC(=O)[C@H](CO)NC(=O)[C@H](Cc3ccccc3)NC(=O)OC(C)(C)C)ccc12; assay: as §1
[12] = substrate: N=C(N)NCCC[C@H](NC(=O)c1ccccc1N)C(=O)N[C@@H](CCC(N)=O)C(=O)N[C@@H](CC(=O)O)C(=O)N[C@@H](CCCNC(=N)N)C(=O)Nc1ccc([N+](=O)[O-])c(C(N)=O)c1; assay: (§2) Activity at human HAT by FRET assay
[13] = substrate: N=C(N)NCCC[C@H](NC(=O)c1ccccc1N)C(=O)N[C@@H](CCC(N)=O)C(=O)N[C@@H](CC(=O)O)C(=O)N[C@@H](CCCCN)C(=O)Nc1ccc([N+](=O)[O-])c(C(N)=O)c1; assay: as §2
[14] = substrate: Cc1cc(=O)oc2cc(NC(=O)[C@H](CCCNC(=N)N)NC(=O)[C@H](CO)NC(=O)[C@H](Cc3ccccc3)NC(=O)OC(C)(C)C)ccc12; assay: as §2
[15] = substrate: N=C(N)NCCC[C@H](NC(=O)c1ccccc1N)C(=O)N[C@@H](CCC(N)=O)C(=O)N[C@@H](CC(=O)O)C(=O)N[C@@H](CCCNC(=N)N)C(=O)Nc1ccc([N+](=O)[O-])c(C(N)=O)c1; assay: (§3) Ratio of Kcat to Km for human matriptase by FRET assay
[16] = substrate: N=C(N)NCCC[C@H](NC(=O)c1ccccc1N)C(=O)N[C@@H](CCC(N)=O)C(=O)N[C@@H](CC(=O)O)C(=O)N[C@@H](CCCCN)C(=O)Nc1ccc([N+](=O)[O-])c(C(N)=O)c1; assay: as §3
[17] = substrate: Cc1cc(=O)oc2cc(NC(=O)[C@H](CCCNC(=N)N)NC(=O)[C@H](CO)NC(=O)[C@H](Cc3ccccc3)NC(=O)OC(C)(C)C)ccc12; assay: as §3
[18] = substrate: N=C(N)NCCC[C@H](NC(=O)c1ccccc1N)C(=O)N[C@@H](CCC(N)=O)C(=O)N[C@@H](CC(=O)O)C(=O)N[C@@H](CCCNC(=N)N)C(=O)Nc1ccc([N+](=O)[O-])c(C(N)=O)c1; assay: (§4) Activity at human matriptase by FRET assay
[19] = substrate: N=C(N)NCCC[C@H](NC(=O)c1ccccc1N)C(=O)N[C@@H](CCC(N)=O)C(=O)N[C@@H](CC(=O)O)C(=O)N[C@@H](CCCCN)C(=O)Nc1ccc([N+](=O)[O-])c(C(N)=O)c1; assay: as §4
[20] = substrate: Cc1cc(=O)oc2cc(NC(=O)[C@H](CCCNC(=N)N)NC(=O)[C@H](CO)NC(=O)[C@H](Cc3ccccc3)NC(=O)OC(C)(C)C)ccc12; assay: as §4

Km (Homo sapiens [1]): 19.4 µM
kcat (Homo sapiens [1]): 53.6 ×10⁻¹ /s
kcat/Km (Bos taurus [2]): 442 ×10³ /M/s
kcat/Km (Homo sapiens [3]): 276 ×10³ /M/s
Km (Bos taurus [4]): 16.5 µM
kcat (Bos taurus [4]): 72.3 ×10⁻¹ /s
Molecule: Cc1cc(=O)oc2cc(NC(=O)[C@H](CCCNC(=N)N)NC(=O)[C@H](CO)NC(=O)[C@H](Cc3ccccc3)NC(=O)OC(C)(C)C)ccc12 (Boc-Phe-Ser-Arg-{AMC})

Km (Homo sapiens [1]): 269 µM
kcat (Homo sapiens [1]): 11.8 ×10⁻¹ /s
kcat/Km (Bos taurus [2]): 0.1 ×10³ /M/s
kcat/Km (Homo sapiens [3]): 6.7 ×10³ /M/s
Km (Bos taurus [4]): 1840 µM
kcat (Bos taurus [4]): 0.8 ×10⁻¹ /s
Molecule: N=C(N)NCCC[C@H](NC(=O)c1ccccc1N)C(=O)N[C@@H](CCC(N)=O)C(=O)N[C@@H](CC(=O)O)C(=O)N[C@@H](CCCCN)C(=O)Nc1ccc([N+](=O)[O-])c(C(N)=O)c1 (H-[2Abz]RQDK-{NH(3-CONH2-4-NO2-Ph)})

Ki [5]: 973 nM
Ki [6]: 2130 nM
Ki [7]: 54.3 nM
Ki [8]: 3.93 µM
Molecule: N=C(N)NCCC[C@H](NC(=O)[C@H](CC(=O)O)NC(=O)[C@H](CCC(N)=O)NC(=O)[C@H](CCCNC(=N)N)NC(=O)c1ccccc1N)C(=O)O (H-[2Abz]RQDR-OH)

Km (Homo sapiens [1]): 155 µM
kcat (Homo sapiens [1]): 42.2 ×10⁻¹ /s
kcat/Km (Bos taurus [2]): 0.2 ×10³ /M/s
kcat/Km (Homo sapiens [3]): 27.4 ×10³ /M/s
Km (Bos taurus [4]): 1120 µM
kcat (Bos taurus [4]): 1.4 ×10⁻¹ /s
Molecule: N=C(N)NCCC[C@H](NC(=O)c1ccccc1N)C(=O)N[C@@H](CCC(N)=O)C(=O)N[C@@H](CC(=O)O)C(=O)N[C@@H](CCCNC(=N)N)C(=O)Nc1ccc([N+](=O)[O-])c(C(N)=O)c1 (H-[2Abz]RQDR-{NH(3-CONH2-4-NO2-Ph)})

B1: Transmembrane protease serine 11D (Homo sapiens), O60235 (protein)
chain: T2 sequence (O60235 whole entry)
kcat/Km [9]: 454 ×10³ /M/s
kcat/Km [10]: 195 ×10³ /M/s
kcat/Km [11]: 58.2 ×10³ /M/s
Km [12]: 25.4 µM
kcat [12]: 115 ×10⁻¹ /s
Km [13]: 12.3 µM
kcat [13]: 24.1 ×10⁻¹ /s
Km [14]: 43.6 µM
kcat [14]: 25.4 ×10⁻¹ /s

B2: Suppressor of tumorigenicity 14 protein (Homo sapiens), Q9Y5Y6 (protein)
chain: T1 sequence (Q9Y5Y6 whole entry)
kcat/Km [15]: 98.4 ×10³ /M/s
kcat/Km [16]: 23.1 ×10³ /M/s
kcat/Km [17]: 356 ×10³ /M/s
Km [18]: 68.5 µM
kcat [18]: 67.4 ×10⁻¹ /s
Km [19]: 70.6 µM
kcat [19]: 16.3 ×10⁻¹ /s
Km [20]: 12.1 µM
kcat [20]: 42.8 ×10⁻¹ /s
